From PubChem
The list is not random: actives were taken first. Their share in the collection is about 3.8%.
hERG rescue: hERG rescue from dofetilide block, primary screen, cell-based, CHO-hERG, FluxOR thallium flux, dofetilide IC70; activation (rescue from dofetilide block), less the hit threshold, % at 10 µM; Voltage-gated inwardly rectifying potassium channel KCNH2 (Homo sapiens), Q12809; dofetilide IC70 present; hit rate 0.51% among 310,000;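 active = activation above the mean of controls blocked by dofetilide plus 5 SD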;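 also: thallium influx through hERG after potassium depolarization seen as dye fluorescence rise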
KCNQ1 inh: inhibitors of human KCNQ1 channel, primary screen, cell-based, thallium flux, high-throughput | Potassium voltage-gated channel subfamily KQT member 1 (Homo sapiens), P51787 | CHO-K1 KCNQ1, FluxOR thallium flux fluorescence; hits give high values | B-score at 10 µM | hit rate 1.3% among 310,000;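 active = compounds whose thallium flux B-score, printed positive for inhibition, exceeds three library SD while starting fluorescence stays within three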;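 also: channel opened by potassium depolarization with thallium stimulus after 20 min compound exposure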
Kir21 block: inhibitors of mouse Kir2.1 inward-rectifier potassium channel; B-score at 10 µM; hit rate 0.85% among 310,000; HEK293-Kir2.1, FluxOR thallium flux fluorescence; hits give low values; Inward rectifier potassium channel 2 (Mus musculus), P35561;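 active = fluorescence ratio B-score at or below minus 3 SD of library scores, with starting-brightness B-score within 2 SD, cut at about -4.2 in these data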;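 also: channel flux triggered by added potassium and thallium sulfate stimulus; B-score of peak minus minimum fluorescence over baseline after thallium stimulus; more negative B-score means stronger Kir2.1 block with less thallium influx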
KCNQ1 pot: potentiators or activators of KCNQ1 channel, primary screen, cell-based, thallium flux, high-throughput. Potassium voltage-gated channel subfamily KQT member 1 (Homo sapiens), P51787. CHO-K1 KCNQ1, thallium flux FluxOR fluorescence; hits give high values. B-score at 10 µM. hit rate 0.35% among 310,000. AID 2648, 2010;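 active = fluorescence ratio B-score, a plate-corrected score, at least three library SD, with initial intensity B-score within 5 SD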
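Assay system: CHO-K1 cells stably expressing KCNQ1; Medium: assay buffer with matched DMSO; Also added: K+/Tl+ depolarizing stimulus; Dosing: single dose; Timing: dye 90 min, compound 20 min, room temperature; Measured by: kinetic FluxOR thallium fluorescence, 10-s 1-Hz baseline, 110-s post-stimulus read; Read-out: peak-minus-minimum fluorescence over initial fluorescence, negative-control normalized, B-scored.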
KCNK3 block: human KCNK3 channel inhibitors, primary screen, CHO cells, FluxOR thallium flux, B-score; FluxOR fluorescence; hits give low values; B-score at 10 µM; hit rate 0.84% among 340,000; Potassium channel subfamily K member 3 (Homo sapiens), O14649;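 active = B-score under library mean minus 4 SD, starting fluorescence ratio at most library mean plus 5 SD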;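 also: more negative B-score means stronger inhibition of thallium flux through KCNK3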
Target sequence (O14649 whole entry, looked up): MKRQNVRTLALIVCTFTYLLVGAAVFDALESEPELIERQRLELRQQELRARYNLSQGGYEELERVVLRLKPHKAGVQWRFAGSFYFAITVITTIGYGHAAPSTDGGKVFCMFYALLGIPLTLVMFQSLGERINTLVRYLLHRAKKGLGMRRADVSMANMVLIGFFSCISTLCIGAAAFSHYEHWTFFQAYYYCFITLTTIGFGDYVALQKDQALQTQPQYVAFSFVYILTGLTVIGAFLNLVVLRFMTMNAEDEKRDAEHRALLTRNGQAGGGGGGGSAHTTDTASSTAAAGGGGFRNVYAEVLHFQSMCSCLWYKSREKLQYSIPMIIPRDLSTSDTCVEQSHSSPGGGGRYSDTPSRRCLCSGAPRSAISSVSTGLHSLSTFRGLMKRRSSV
KCNK9 inh: KCNK9 potassium channel inhibitors, primary screen, HEK293 cells, thallium flux; Potassium channel subfamily K member 9 (Homo sapiens), Q9NPC2; hit rate 1.2% among 310,000; FluxOR thallium flux fluorescence; hits give low values; B-score at 10 µM;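 active = ratio B-score over 3 SD below the library mean, with starting fluorescence within 5 SD of its mean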;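 also: negative B-score means less thallium flux so channel inhibition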
* hit, by the source's call; i = inactive; nt = no result shown.

SMILES | hERG rescue | KCNQ1 inh | Kir21 block | KCNQ1 pot | KCNK3 block | KCNK9 inh
CCOC(=O)C1C(=O)NC(C(=O)OCC)(C(=O)OCC)C1C(C)CC (centres undefined) | nt | nt | nt | nt | i | nt
Cn1nc([N+](=O)[O-])c(C(C#N)c2nc3ccccc3n2C)c(Cl)c1=O (centres undefined) | -11 | 6* | 0.55 | i | i | i
COc1ccc(CNC(=O)c2sc3nc4c(c(C(F)(F)F)c3c2N)CCC4)cc1 | -9 | i | -5.1* | i | nt | i
COC(=O)C1=C(C)N(Cc2ccccc2)C(=NCC(C)C)N[C@H]1c1ccccc1 | -18 | i | -8.2* | i | nt | i
CCOC(=O)C1(CC2CCCCO2)CCN(Cc2ccccc2-c2ccco2)CC1 (centres undefined) | -11 | i | 1.2 | i | i | i
COc1cc(COc2ccc3c(C)c(CC(=O)O)c(=O)oc3c2C)cc(OC)c1OC | -2 | i | -0.18 | i | i | i
O=C(c1cccc(S(=O)(=O)N2CCc3ccccc32)c1)N1CCN(c2ccccc2)CC1 | nt | nt | nt | nt | -8.9* | nt
Cc1ccc(-c2cc3nc(C)cc(C)n3n2)cc1 | -9 | i | -0.73 | i | i | i
Cc1noc(C)c1COc1ccccc1C(=O)NNC(=O)c1ccccc1F | nt | nt | nt | nt | i | nt
O=[N+]([O-])c1ccc(NC(=S)NCCc2ccc(F)cc2)cc1 | -49 | 6* | -5.2* | i | i | i
COc1ccc(CN2[C@@H](CC(=O)O)c3cc(C(F)(F)F)ccc3S2(=O)=O)cc1 | 6.4* | i | -0.48 | i | i | i
COC(=O)c1ccc(-c2ncc[nH]2)cc1 | -20 | i | 1.8 | i | i | i
O=C1c2ccccc2NC(c2ccc(O)cc2)N1c1ccccc1 (centres undefined) | -8 | i | 0.19 | i | i | i
CCOC(=O)COc1coc(CN2CCN(c3ccc(F)cc3)CC2)cc1=O | -4 | i | -0.13 | i | i | i
C[C@H](CO)N1C[C@H](C)[C@@H](CN(C)C(=O)Nc2ccccc2)Oc2ccc(NC(=O)CCC(F)(F)F)cc2C1=O | nt | nt | nt | nt | i | nt
O=C(O)CSc1cc(C(F)(F)F)nc(-c2ccccn2)n1 | 39* | i | 0.63 | i | i | i
CCCCCc1ccc(OCCCC[n+]2ccc(C)cc2)c(CCCCC)c1 | -27 | 11* | -9.1* | i | i | -7.2*
Cc1ccccc1NC(=O)c1cc(C(=O)c2cc(Cl)ccc2O)cn(-c2ccccc2C)c1=O | -7 | 9* | 0.44 | i | i | i
OCc1cn(-c2ccccc2)nc1-c1ccc(-c2nn(-c3ccccc3)cc2CO)cc1 | -10 | i | -0.28 | i | i | i
CN1CCN(c2cc(N3CCc4ccccc4C3)c(F)cc2[N+](=O)[O-])CC1 | -23 | i | -4.7* | i | i | i
COc1cccc(NC(=O)CN(C)C(=O)CSc2nc(C)cc(C)n2)c1 | nt | nt | nt | nt | i | nt
O=C(/C=C/c1ccc(Br)o1)NCCCN1CCOCC1 | 0 | i | 1.4 | i | i | i
COc1ccc(CCNc2oc(COc3ccc(Br)cc3)nc2C#N)cc1OC | -20 | i | -0.11 | i | -12* | -8.1*
Cc1ccccc1C(=O)c1cccn1CC(=O)NCCCN1CCCCC1 | -4 | i | 0.2 | i | i | i
Cc1ccc([C@@H]2CC=C(C(=O)O)CN2S(=O)(=O)c2ccc(C)cc2)cc1 | nt | nt | nt | nt | i | nt
c1ccc(-c2ccccc2OCCCCn2ccnc2)cc1 | -12 | i | -4.8* | i | i | i
Cc1ccc(-c2nn(-c3ccccc3)cc2C2SCC(=O)N2Cc2ccccc2)o1 (centres undefined) | -20 | 7* | -0.66 | i | i | i
Cc1ccc2nc(SC(C)C(=O)NCc3ccc4c(c3)OCO4)[nH]c2c1 (centres undefined) | 19* | i | -1 | i | i | i
COc1ccccc1CCNC(=O)Nc1cccc([N+](=O)[O-])c1 | -4 | 6* | -0.38 | i | i | i
